From ChEMBL document CHEMBL3797143, “Novel S1P1 receptor agonists - Part 5: From amino-to alkoxy-pyridines” (Eur J Med Chem, 2016) come the findings set out here.

Active and inactive are the calls of the source. The rule behind the calls is not given here. Bounds are passed on as bounds.

Data set [1] has as its system Rattus norvegicus. Nature of the data set: Decrease in peripheral blood lymphocyte count in Wistar rat at 10 mg/kg administered via oral gavage measured after 72 hrs. The format is functional. Put shortly:
(§1)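 Male Wistar rats (RccHan:WIST) were given 10 mg/kg orally by gavage in vehicle containing 5% DMSO. Blood drawn by sublingual vein puncture under isoflurane before dosing and at the listed times after dosing. Lymphocytes counted on a haematology analyser. Results are % change from baseline, mean of 6-8 animals.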

For data set [2], the target named is Sphingosine 1-phosphate receptor 3 (Homo sapiens, UniProt Q99500). Nature of the data set: Agonist activity at human recombinant S1PR3 expressed in CHO cell membranes incubated for 30 mins by [35S]GTPgammaS binding assay in presence of GDP. It counts as functional. Put shortly: (§2)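 Membranes from CHO cells expressing recombinant human S1P1 or S1P3. Compounds were preincubated with membranes for 30 min at room temperature. Reaction stopped by filtration, membrane-bound 35S-GTPγS counted. Geometric mean of ≥3 independent runs.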
Chain of Sphingosine 1-phosphate receptor 3 (Q99500 whole entry): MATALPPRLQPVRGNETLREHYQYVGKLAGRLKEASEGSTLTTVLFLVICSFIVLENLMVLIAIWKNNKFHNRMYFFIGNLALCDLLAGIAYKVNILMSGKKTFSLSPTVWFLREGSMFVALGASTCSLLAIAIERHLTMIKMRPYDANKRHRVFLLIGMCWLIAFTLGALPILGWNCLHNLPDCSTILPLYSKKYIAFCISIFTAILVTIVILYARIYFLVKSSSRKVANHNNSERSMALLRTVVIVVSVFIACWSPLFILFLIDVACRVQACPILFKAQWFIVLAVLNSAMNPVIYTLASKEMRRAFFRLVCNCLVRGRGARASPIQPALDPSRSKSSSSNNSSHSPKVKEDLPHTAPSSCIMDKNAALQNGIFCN
In general terms: GTPγS resists hydrolysis and so accumulates on activated G proteins.

In data set [3] the test system is Rattus norvegicus. The data set can be described thus: Time duration of maximum lymphocyte count reduction in Wistar rat at 10 mg/kg administered via oral gavage. It counts as functional. Put shortly: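 Duration of action is the latest sampling time at which maximal lymphocyte-count reduction was still seen. Male Wistar rats received 10 mg/kg orally, and blood lymphocytes were counted before dosing and at 3, 6 and 24 h (later times in some cases). Mean of 6-8 animals.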

Data set [4] has as its target Sphingosine 1-phosphate receptor 1 (Homo sapiens, UniProt P21453). Nature of the data set: Agonist activity at human recombinant S1PR1 expressed in CHO cell membranes incubated for 30 mins by [35S]GTPgammaS binding assay in presence of GDP. It counts as functional. Put shortly:
as §2

For data set [5], the system named is Rattus norvegicus. The data set can be described thus: Decrease in peripheral blood lymphocyte count in Wistar rat at 10 mg/kg administered via oral gavage measured after 6 hrs. The format is functional. More on the design: scale not given: the % may be the effect or the level left. Put shortly:
as §1

The test system of data set [6] is Rattus norvegicus. The data set can be described thus: Decrease in peripheral blood lymphocyte count in Wistar rat at 10 mg/kg administered via oral gavage measured after 3 hrs. The format is functional. The arrangement: scale not given: the % may be the effect or the level left. Put shortly: as §1
Data set [7] deals with Rattus norvegicus. The data set can be described thus: Decrease in peripheral blood lymphocyte count in Wistar rat at 10 mg/kg administered via oral gavage measured after 24 hrs. The arrangement: scale not given: the % may be the effect or the level left. It counts as functional. Put shortly: as §1
Data set [8] has as its system Rattus norvegicus. The data set can be described thus: Decrease in peripheral blood lymphocyte count in Wistar rat at 10 mg/kg administered via oral gavage measured after 48 hrs. It counts as functional. More on the design: scale not given: the % may be the effect or the level left. Put shortly:
as §1

The test system of data set [9] is Rattus norvegicus. Nature of the data set: Decrease in peripheral blood lymphocyte count in Wistar rat at 10 mg/kg administered via oral gavage measured after 144 hrs. The format is functional. The arrangement: scale not given: the % may be the effect or the level left. Put shortly:
as §1

Data set [10] has as its system Rattus norvegicus. Nature of the data set: Decrease in peripheral blood lymphocyte count in Wistar rat at 10 mg/kg administered via oral gavage measured after 96 hrs. The format is functional. The arrangement: scale not given: the % may be the effect or the level left. Put shortly: as §1
Data set [11] is described as follows: Plasma concentration in Wistar rat at 10 mg/kg administered via oral gavage measured after 144 hrs by LC-MS/MS analysis. It counts as ADME, organism-based. Put shortly:
(§3)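 Male Wistar rats received 10 mg/kg orally by gavage. Blood was drawn at the listed times into EDTA tubes, and plasma was prepared by centrifugation at 3000 g for 10 min at 4 °C. Limit of quantification 3 nM.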

Data set [12] is described as follows: Half life in Wistar rat at 10 mg/kg administered via oral gavage by LC-MS/MS analysis. The format is ADME, organism-based. To be noted: in vivo. Put shortly:
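Oral half-life was calculated from plasma concentrations measured in the lymphocyte-count study, in which male Wistar rats received 10 mg/kg orally. Plasma was prepared from EDTA blood by centrifugation at 3000 g for 10 min at 4 °C.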

Data set [13] can be described thus: Plasma concentration in Wistar rat at 10 mg/kg administered via oral gavage measured after 6 hrs by LC-MS/MS analysis. The format is ADME, organism-based. Put shortly: as §3
Data set [14] in a line: Plasma concentration in Wistar rat at 10 mg/kg administered via oral gavage measured after 96 hrs by LC-MS/MS analysis. The format is ADME, organism-based. Put shortly: as §3
Data set [15] is described as follows: Plasma concentration in Wistar rat at 10 mg/kg administered via oral gavage measured after 3 hrs by LC-MS/MS analysis. It counts as ADME, organism-based. Put shortly: as §3
Data set [16] is described as follows: Phototoxicity in Balb/c mouse 3T3 clone A31 cells assessed as AUC of UV spectra between 310 and 350 nm normalized to compound concentration at 0.05 to 100 uM preincubated for 1 hr followed by UVA irradiation measured after 24 hrs by neutral red uptake assay relative to control. The format is functional.
A short description of data set [17]: Phototoxicity in Balb/c mouse 3T3 clone A31 cells assessed as inhibition of cell viability measured as photo irritancy factor at 0.05 to 100 uM preincubated for 1 hr followed by UVA irradiation measured after 24 hrs by neutral red uptake assay relative to control. It counts as functional.
Data set [18] can be described thus: Plasma concentration in Wistar rat at 10 mg/kg administered via oral gavage measured after 24 hrs by LC-MS/MS analysis. It counts as ADME, organism-based. Put shortly: as §3
A short description of data set [19]: Plasma concentration in Wistar rat at 10 mg/kg administered via oral gavage measured after 72 hrs by LC-MS/MS analysis. It counts as ADME, organism-based. Put shortly:
as §3

The EC50 is the concentration that produces a half-maximal response. A word on the half-life: it is how long it takes for the measured level to halve.

Chain of Sphingosine 1-phosphate receptor 1 (P21453 whole entry): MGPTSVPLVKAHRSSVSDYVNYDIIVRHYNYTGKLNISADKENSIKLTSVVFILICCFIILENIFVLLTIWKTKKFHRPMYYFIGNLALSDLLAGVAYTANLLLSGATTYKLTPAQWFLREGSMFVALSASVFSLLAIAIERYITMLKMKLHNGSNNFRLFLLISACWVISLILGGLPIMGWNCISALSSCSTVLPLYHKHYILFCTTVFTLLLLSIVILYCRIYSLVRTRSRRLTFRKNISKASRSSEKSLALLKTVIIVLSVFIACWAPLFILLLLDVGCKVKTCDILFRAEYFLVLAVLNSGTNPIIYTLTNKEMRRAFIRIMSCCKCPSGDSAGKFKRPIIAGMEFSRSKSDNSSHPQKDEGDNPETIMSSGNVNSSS

For `CCc1cc(-c2noc(-c3cc(OC)nc(C4CCC4)c3)n2)cc(C)c1OC[C@@H](O)CNC(=O)CO`, in the data set on Rattus norvegicus [1], the outcome was Active. Moreover, the EC50 in data set [2] is 22 nM; in data set [4] it was 0.3 nM. Further, the Time with Rattus norvegicus [3] came to 24 h. Besides, the Activity in the data set on Rattus norvegicus [5] is given as 61%; in the data set on Rattus norvegicus [6], 56%; in the data set with Rattus norvegicus [7], 61%.
Consider `CCc1cc(-c2noc(-c3cc(CC(C)C)nc(OC)c3)n2)cc(C)c1OC[C@@H](O)CNC(=O)CO`, for which the Activity is 59% with Rattus norvegicus [8], 59% in the data set on Rattus norvegicus [5], 57% in the data set with Rattus norvegicus [6] and 66% in the data set with Rattus norvegicus [7]. Also, the EC50 in [2] came to 27 nM; in data set [4] it was 0.3 nM. In the data set on Rattus norvegicus [3], this compound came in with a Time of 48 h.
For `CCc1cc(-c2noc(-c3cc(C)nc(OC(C)C)c3)n2)cc(C)c1OC[C@@H](O)CNC(=O)CO`, the Activity in the data set on Rattus norvegicus [9] was 28%; with Rattus norvegicus [5], 67%; in the data set on Rattus norvegicus [6], 66%; in the data set with Rattus norvegicus [10], 70%; with Rattus norvegicus [7], 74%. The concentration giving a half-maximal response (EC50) in data set [2] is 95 nM; in data set [4], 0.2 nM. The compound also came in with a Time in the data set with Rattus norvegicus [3] of 96 h.
`CCc1cc(-c2noc(-c3cc(OC)nc(C4CCCC4)c3)n2)cc(C)c1OC[C@@H](O)CNC(=O)CO`: the Activity in the data set on Rattus norvegicus [9] stood at 20%; in the data set with Rattus norvegicus [5], 65%; in the data set on Rattus norvegicus [6], 62%; in the data set with Rattus norvegicus [10] it was 50%; in the data set on Rattus norvegicus [7], 70%. In [2], the 50% effective concentration (EC50) was 71 nM. Moreover, the Time in the data set on Rattus norvegicus [3] was found to be 24 h. Also, in data set [11], the concentration at 144 h came out at 12 nM. Also, the half-life in data set [12] is 18 h. For the same compound, the concentration at 6 h in data set [13] was determined as 1860 nM. Besides, the concentration at 96 h in data set [14] was determined as 68 nM. This compound also gave a concentration at 3 h in [15] of 2050 nM. Moreover, the Ratio in data set [16] came out at 0.09; in data set [17] it was 2.3. Also, in data set [18], the concentration at 24 h was determined as 1070 nM.
Consider `CCc1cc(-c2noc(-c3cc(C)nc(OC4CCC4)c3)n2)cc(C)c1OC[C@@H](O)CNC(=O)CO`, for which the Activity in the data set with Rattus norvegicus [9] was found to be 21%; with Rattus norvegicus [5], 62%; in the data set with Rattus norvegicus [6] it was 66%; in the data set on Rattus norvegicus [10] it was 62%; with Rattus norvegicus [7] it was 72%. In addition, the figures for the concentration for a half-maximal effect (EC50) in data set [2] and in data set [4] were 110 nM and 0.3 nM, respectively. Besides, the Time in the data set on Rattus norvegicus [3] came out at 96 h.
For `CCc1cc(-c2noc(-c3cc(OC)nc(C(CC)CC)c3)n2)cc(C)c1OC[C@@H](O)CNC(=O)CO`, the result in the data set on Rattus norvegicus [1] was Active. The results for the concentration giving a half-maximal response (EC50) in data set [2] and in data set [4] were 96 nM and 0.4 nM, respectively. In the data set with Rattus norvegicus [3], the Time amounted to 6 h. The half-life in [12] was 9 h. Besides, the Activity in the data set on Rattus norvegicus [5] is 59%; with Rattus norvegicus [6], 59%; in the data set on Rattus norvegicus [7], 36%. In [13], this compound yielded a concentration at 6 h of 470 nM. The compound also showed a concentration at 3 h in [15] of 750 nM. The Ratio in [16] amounted to 0.05; in data set [17], 0.9. For the same compound, the concentration at 72 h in data set [19] was < 3 nM. Moreover, the concentration at 24 h in data set [18] was found to be 46 nM.
As for `CCc1cc(-c2noc(-c3cc(C)nc(OC4CCCC4)c3)n2)cc(C)c1OC[C@@H](O)CNC(=O)CO`, the Activity in the data set with Rattus norvegicus [1] was found to be 43%; with Rattus norvegicus [5], 66%; in the data set on Rattus norvegicus [6], 69%; in the data set with Rattus norvegicus [7] it was 74%. Further, the EC50 was 190 nM in data set [2] and 1 nM in data set [4]. The Time in the data set on Rattus norvegicus [3] came out at 24 h. Also, the half-life in data set [12] was 13 h. In data set [13], this compound came in with a concentration at 6 h of 2040 nM. The compound also yielded a concentration at 3 h in data set [15] of 2200 nM. The results for the Ratio in data set [16] and in [17] were 0.12 and 7.5, respectively. In addition, the concentration at 72 h in [19] was 67 nM. This compound registered a concentration at 24 h in [18] of 790 nM.
